For orientation: pIC50 means −log10 of the IC50, conventionally taken in molar units. High values mean a low IC50, low ones a high IC50.

Test [1] addresses Ubiquitin carboxyl-terminal hydrolase isozyme L1 (Homo sapiens) (UniProt P09936). The test can be described thus: Inhibition of GST-tagged recombinant full-length UCHL1 (unknown origin) expressed in bacteria using Ub-AMC as substrate preincubated for 30 mins before substrate addition measured after 60 mins by fluorescence assay. An outline of the steps: (§1)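 Purified isopeptidase activity was measured with ubiquitin-AMC as fluorogenic substrate; IC50 was derived from inhibition.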

The next test concerns A-375. The test can be described thus: Induction of cell death in human A375 cells at 2.5 to 10 uM after 48 hrs by trypan blue assay. In kind it is functional, cell-based. A digest of the protocol: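 A549 or A375 cells treated 48 h with 2.5–10 µM. Cell death was scored by trypan blue exclusion as a function of concentration.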
In test [2] the test system is A549. The test is described as follows: Induction of cell death in human A549 cells assessed as accumulation of p53 at 10 uM after 48 hrs by immunoblot assay. In kind it is functional, cell-based. An outline of the steps:
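A549 cells grown in normal or A375-conditioned medium, treated with 10 µM. Immunoblots probed poly-ubiquitin accumulation, p53 stabilization and Noxa induction.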
For orientation: A western blot detects proteins with antibodies after separation by electrophoresis.

In test [3] the test system is A549. The test can be described thus: Induction of cell death in human A549 cells assessed as accumulation of poly-ubiquitinated proteins at 2.5 to 10 uM after 24 hrs by immunoblot assay. In kind it is functional, cell-based. A digest of the protocol:
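A549 cells dosed at three levels (2.5, 5, 10 µM or 1, 2.5, 5 µM depending on inhibitor); lysates made after 24 h. Immunoblots probed poly-ubiquitin, p53 and Noxa, quantified by densitometry; mean of two experiments.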

For test [4], the system named is A549. The test can be described thus: Cytotoxicity against human A549 cells after 48 hrs by resazurin assay. It is filed as functional, cell-based. Conditions: A549, 48 h. Background: Resazurin is reduced to fluorescent resorufin, in cell work by metabolically active cells.
In test [5] the target is T1, Ubiquitin carboxyl-terminal hydrolase isozyme L5 (Homo sapiens, UniProt Q9Y5K5).
T1 sequence (Q9Y5K5 whole entry): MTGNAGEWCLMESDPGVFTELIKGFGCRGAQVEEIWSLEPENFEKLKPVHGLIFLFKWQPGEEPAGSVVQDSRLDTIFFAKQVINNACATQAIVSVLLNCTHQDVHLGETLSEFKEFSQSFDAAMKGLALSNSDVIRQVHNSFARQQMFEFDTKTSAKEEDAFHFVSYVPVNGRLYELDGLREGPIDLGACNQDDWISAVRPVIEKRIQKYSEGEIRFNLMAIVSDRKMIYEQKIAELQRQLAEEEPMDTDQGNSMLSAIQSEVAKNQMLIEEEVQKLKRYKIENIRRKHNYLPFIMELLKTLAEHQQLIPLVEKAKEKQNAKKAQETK
The test can be described thus: Inhibition of GST-tagged UCHL5 (unknown origin) using Ub-AMC as substrate preincubated for 30 mins before substrate addition measured after 60 mins by fluorescence assay. An outline of the steps: as §1

Test [6] can be described thus: Cytotoxicity against human U87MG cells after 48 hrs by resazurin assay. Conditions: U-87 MG. It is filed as functional, cell-based, U-87MG ATCC. A digest of the protocol:
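U87MG glioblastoma cells treated with compounds; viability read by resazurin 48 h after treatment. IC50 from triplicate experiments, reported as mean and s.d.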

pIC50: −log10 of the molar value. The source made the active and inactive calls. The rule behind the calls is not given here.

Chain of Ubiquitin carboxyl-terminal hydrolase isozyme L1 (Homo sapiens) (P09936 whole entry, looked up): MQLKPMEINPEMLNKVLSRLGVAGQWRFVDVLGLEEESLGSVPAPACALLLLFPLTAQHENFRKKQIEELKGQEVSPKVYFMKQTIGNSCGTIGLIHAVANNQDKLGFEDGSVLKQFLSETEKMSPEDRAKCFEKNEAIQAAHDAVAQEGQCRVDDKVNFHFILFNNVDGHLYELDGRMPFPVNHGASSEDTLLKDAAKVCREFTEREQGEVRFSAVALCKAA

In the case of `O=C1/C(=C/c2ccc([N+](=O)[O-])cc2)CC(O)C/C1=C\c1ccc([N+](=O)[O-])cc1` (configuration not stated), the inhibition result in test [1] was “inactive”. Besides, the outcome in the test on A-375, in the test on A549 [2] and in the test on A549 [3] was Active. Besides, the pIC50 is 4.80 in the test with A549 [4], 4.37 in test [5] and 5.34 in test [6].

The values above are taken from ChEMBL document CHEMBL3407395, “Synthesis, characterization, and optimization for in vivo delivery of a nonselective isopeptidase inhibitor as new antineoplastic agent” (J Med Chem, 2015).
